PGC1a acetyl inh: modulators of PGC1a acetylation. AID 651687. 0.17% of 350,000 active. inhibition, % at 15.6 µM. U2OS PGC1a acetylation, AlphaScreen anti-acetyl-lysine; with virally co-expressed GCN5 acetyltransferase;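 active = every replicate shows inhibition of at least 40%; inconclusive = mean inhibition at least 40% but some replicate below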
S100A4 MyoIIA: blocks human S100A4 binding to myosin IIA peptide; P26447; S100A4/TAMRA-MyoIIA peptide fluorescence polarization; inhibition, % at 10.7 µM; 0.14% of 360,000 active; AID 652163;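 active = mean inhibition of at least 70% across replicates, with every replicate also reaching that level; inconclusive = mean inhibition reaches 70% but some replicates fall short; inactive = mean inhibition below 70%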
Target sequence (P26447 whole entry, looked up): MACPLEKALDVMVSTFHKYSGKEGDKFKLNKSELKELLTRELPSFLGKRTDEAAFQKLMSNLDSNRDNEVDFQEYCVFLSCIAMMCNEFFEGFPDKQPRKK
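Test system: S100A4 monomer protein. Medium: HEPES buffer with Ca2+, pH 7.2. Reagent: fluorescent myosin IIA peptide, 5 nM. Compound dosing: single-point compound testing. Timing: 5 min between mix addition and reading. Benchmarks: DMSO neutral and TFP positive wells.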
SIRT5 inh: inhibitors of human sirtuin-5 desuccinylase; AID 652115; inhibition, % at 15 µM; 1.1% of 330,000 active; Purified SirT5, succinyl-peptide AMC, trypsin-coupled fluorescence; Q9NXA8; in the data active = inhibition above about 15%; inconclusive = no clear call, values can overlap the other calls
Target sequence (Q9NXA8 whole entry, looked up): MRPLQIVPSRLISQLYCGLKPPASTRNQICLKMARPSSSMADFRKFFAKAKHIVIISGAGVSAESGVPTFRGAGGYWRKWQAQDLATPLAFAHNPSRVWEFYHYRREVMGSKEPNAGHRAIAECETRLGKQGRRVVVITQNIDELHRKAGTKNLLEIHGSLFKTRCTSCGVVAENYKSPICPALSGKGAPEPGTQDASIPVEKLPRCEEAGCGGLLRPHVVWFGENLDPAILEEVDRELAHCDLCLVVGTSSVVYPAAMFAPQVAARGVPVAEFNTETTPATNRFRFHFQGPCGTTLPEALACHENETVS
C2C12 statin: suppressors of simvastatin-induced myotoxicity in C2C12 myotubes | rescue of ATP level, % at 7.49 µM | AID 602340 | 0.78% of 330,000 active | ATP luminescence, 48 h; scaled: DMSO 0, geranylgeraniol control 100;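 active = mean ATP rescue above about 67%, or every replicate alone reaching that limit, limit read from the data, passing the limit was not always enough; inconclusive = no clear call, values can overlap the other calls; inactive = mean under the limit and some replicate under it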;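 note: myotubes were challenged with 10 µM simvastatin during compound exposure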
DENV2 CPE: DENV2-induced cell death inhibition; CPE inhibition, % at 9.99 µM; 1.7% of 350,000 active; DENV2-infected cells, cytopathic effect rescue, plate reader; in the data active = CPE inhibition above about 20%, passing the limit was not always enough; inconclusive = no clear call, values can overlap the other calls; tested in BHK-21 cells
A number is an active result; 0 = inactive; ? = inconclusive; - = no result given; ! = not active in a repeat. Compounds with a hit are over-represented: about 2.9% of the library has one in this group of screens.

SMILES | PGC1a acetyl inh | S100A4 MyoIIA | SIRT5 inh | C2C12 statin | DENV2 CPE
O=C1CNC[C@@H]2[C@@H](c3ccc(Br)cc3)[C@H](CO)N12 | 0 | 0 | 0 | - | 0
CN1CC(C(=O)c2ccc(Cl)cc2)C(c2ccccc2)C1 (stereo not given) | - | 0 | 27 | - | 0
N#CC(C#N)=NNc1ccc(-n2ccc(C(F)(F)F)n2)cc1 | 0 | 0 | - | - | 0
CN1CCN(C(=O)COc2ccc(N(C)S(=O)(=O)c3ccc(F)cc3)cc2)CC1 | 0 | 0 | 23 | 0 | 0
O=C1C2C3CCC(O3)C2C(=O)N1c1cccc(F)c1 (stereo not given) | 0 | 0 | 0 | - | 0
COC(=O)[C@@H]1[C@@H](CO)[C@@H]2Cn3c(ccc(C4=CCCCC4)c3=O)[C@H]1N2C(=O)CC1CC1 | 0 | 0 | 0 | 0 | ?
Cc1cc(C)n(-c2ccc(NN=C(C#N)C#N)cc2)n1 | ? | 0 | 0 | 0 | 31.2
CCc1ccc(NC(=O)CN2CC(c3ccccc3)CC2=O)cc1 (stereo not given) | 0 | 0 | 0 | 0 | 0
O=C(Cc1cccnc1)N1CCCCN2[C@H](C1)[C@@H](c1ccc(/C=C/c3ccccc3)cc1)[C@@H]2CO | 0 | 0 | 0 | - | 0
Fc1ccccc1CNCCc1c[nH]c2ccccc12 | 0 | 0 | 0 | 0 | 32
O=[N+]([O-])c1cccc(O)c1 | 0 | 0 | - | 0 | 25
CCCCCCn1c(N)c(C(=O)NCCN2CCOCC2)c2nc3ccccc3nc21 | 0 | - | - | 112 | -
C/C=C/c1ccc(C2[C@@H]3CN(Cc4cccc(F)c4)C[C@H]2N3)cc1 (stereo not given in full) | 0 | 0 | 0 | - | ?
COC(=O)C[C@H]1CC[C@@H]2NC[C@@H](O)COC[C@H]2O1 | 0 | 0 | 0 | 0 | 0
O=C(COc1ccc(Cl)cc1)N1CCN(Cc2ccccc2)CC1 | 0 | 0 | 16 | 0 | -
O=[N+]([O-])c1cccc(CCl)c1 | 0 | - | - | 0 | -
COCC(=O)N1[C@@H]2c3ccc(C4=CCCC4)c(=O)n3C[C@H]1[C@H](CO)[C@H]2C(=O)OC | 0 | 0 | 0 | 0 | 0
Nc1ccc(CC2=NCCN2)cc1 | - | 0 | 0 | 0 | 38
C/C=C/c1ccc(C2[C@@H]3CN(C(=O)C4CCC4)C[C@H]2N3)cc1 (stereo not given in full) | 0 | - | - | - | 0
O=C(CN1CCN(Cc2cccc(Cl)c2)C1=O)N1CCC2(CC1)OCCO2 | 0 | - | - | - | -
CC(=O)OC1(C)CC(C)C(=O)C(C(O)CC2CC(=O)NC(=O)C2)C1 (stereo not given) | 92.7 | 0 | - | 83.4 | 0
COc1ccc(-c2ccc([C@@H]3[C@@H](CO)N4CCCCN(C(=O)Cc5ccccc5)C[C@H]34)cc2)cc1 | 0 | - | 0 | - | -
C=C(Cl)CSC(=S)N(CC)CC | 0 | 0 | - | 0 | 32
CCN(CC)c1ccccc1 | 0 | 0 | - | 0 | 129
COC(=O)C1=C(c2ccc(F)cc2OCc2ccccc2)C[C@@H]2CC[C@H]1N2C(=O)NCc1ccc(Br)cc1 | 0 | 0 | - | 76 | 0
SMILES | PGC1a acetyl inh | S100A4 MyoIIA | SIRT5 inh | C2C12 statin | DENV2 CPE
CN(C)[C@@H]1C(=O)C(C(N)=O)=C(O)[C@@]2(O)C(=O)C3=C(O)c4c(O)ccc(Cl)c4[C@@](C)(O)[C@H]3C[C@@H]12 | 0 | 0 | 0 | 0 | 0
C[C@]12CCC3C(CC[C@H]4C[C@@H](O)CC[C@]34C)C1C[C@@H](Br)[C@@H]2O (stereo not given in full) | - | 0 | 23 | - | 0
CCN1[C@@H]2Cn3c(ccc(-c4cccc(OC)c4)c3=O)[C@H]1[C@@H](C(=O)OC)[C@@H]2CO | - | 0 | 0 | 0 | 0
COc1ccc(Br)cc1CN1CCN(C(=O)Cc2ccccc2)CC1 | 0 | - | - | - | -
CC(=O)c1c(C)n(Cc2ccccc2)c2ccc(O)cc12 | 0 | 0 | 0 | 0 | 0
COC(=O)C1=C(c2c(C)noc2C)C[C@@H]2CC[C@H]1N2C(=O)N1CCC(C)CC1 | 0 | 0 | - | 0 | 51.2
C[C@]12CCC3C(CC[C@H]4C[C@@H](O)CC[C@]34C)C1C[C@@H](N)[C@@H]2O (stereo not given in full) | - | 0 | 0 | 0 | 0

Bioassay records: PubChem BioAssay, Broad Institute
